Source: ChEMBL document CHEMBL1123848, “Role of the (acyloxy)methyl moiety in eliciting the adrenergic beta-blocking activity of 3-(acyloxy)propanolamines” (J Med Chem, 1987)

Columns and labels:
[1] = target: Beta-2 adrenergic receptor (Cavia porcellus) (UniProt Q8K4Z4); experiment: (§1) Antagonist activity against beta-2 adrenergic receptor in isolated guinea pig trachea; type: functional, tissue-based
[2] = target: Beta-2 adrenergic receptor (Cavia porcellus, UniProt Q8K4Z4); experiment: as §1; type: functional, tissue-based; settings: read-out: pA2 (converted)
[3] = target: Beta-1 adrenergic receptor (Cavia porcellus) (UniProt B0FL73); experiment: (§2) Antagonist activity against beta-1 adrenergic receptor in isolated guinea pig atria; type: functional
How it was run: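 Atria from adult male guinea pigs (300–350 g), stabilized 45 min in Tyrode solution. Isoprenaline dose-effect curve by single doses, each run to maximal response. Antagonist added at increasing concentrations with 15 min contact per dose; solutions freshly prepared. Percent inhibition of the maximal agonist response measured; pA2 (50% reduction) and pA10 (90%) calculated by the Arunlakshana–Schild method.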

[4] = target: Beta-1 adrenergic receptor (Cavia porcellus, UniProt B0FL73); experiment: as §2; type: functional; settings: read-out: pA2 (converted)
How it was run: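 Atria from adult male guinea pigs (300–350 g), stabilized 45 min in Tyrode solution. Isoprenaline dose-effect curve by single doses, each run to maximal response. Antagonist added at increasing concentrations with 15 min contact per dose; solutions freshly prepared.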

Chain of Beta-2 adrenergic receptor (Cavia porcellus) (Q8K4Z4 whole entry, looked up): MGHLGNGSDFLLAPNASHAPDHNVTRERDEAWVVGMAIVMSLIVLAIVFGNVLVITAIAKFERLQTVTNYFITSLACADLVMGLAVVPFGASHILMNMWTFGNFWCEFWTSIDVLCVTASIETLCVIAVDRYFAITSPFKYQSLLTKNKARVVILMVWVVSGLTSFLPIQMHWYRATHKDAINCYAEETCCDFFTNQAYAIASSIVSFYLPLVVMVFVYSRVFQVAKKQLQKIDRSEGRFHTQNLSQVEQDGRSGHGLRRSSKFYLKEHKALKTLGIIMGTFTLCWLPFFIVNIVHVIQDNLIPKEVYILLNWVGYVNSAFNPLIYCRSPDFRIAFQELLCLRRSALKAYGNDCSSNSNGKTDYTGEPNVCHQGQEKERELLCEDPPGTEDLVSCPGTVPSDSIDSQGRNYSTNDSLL
Chain of Beta-2 adrenergic receptor (Q8K4Z4 whole entry): as the sequence (Q8K4Z4 whole entry, looked up) above
Chain of Beta-1 adrenergic receptor (B0FL73 whole entry): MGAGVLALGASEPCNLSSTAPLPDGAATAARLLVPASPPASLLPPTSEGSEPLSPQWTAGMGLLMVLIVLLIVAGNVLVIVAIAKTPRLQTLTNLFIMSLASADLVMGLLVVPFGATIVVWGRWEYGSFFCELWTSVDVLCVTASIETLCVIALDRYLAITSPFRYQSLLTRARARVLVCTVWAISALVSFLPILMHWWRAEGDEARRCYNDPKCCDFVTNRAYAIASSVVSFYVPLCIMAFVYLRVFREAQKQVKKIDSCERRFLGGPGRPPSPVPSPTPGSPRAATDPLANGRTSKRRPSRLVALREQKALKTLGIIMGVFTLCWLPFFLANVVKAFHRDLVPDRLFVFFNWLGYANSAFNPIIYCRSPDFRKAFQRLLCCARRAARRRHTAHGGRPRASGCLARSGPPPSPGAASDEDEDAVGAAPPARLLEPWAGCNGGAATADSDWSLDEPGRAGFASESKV
Chain of Beta-1 adrenergic receptor (Cavia porcellus) (B0FL73 1-467): as the sequence (B0FL73 whole entry) above

Row | pA10 [1] | Kb [2] | pA10 [3] | Kb [4] | SMILES
1 | 4.52 | 4.27 µM | 3.9 | 26.9 µM | CC(C)NCC(O)COC(=O)C(C)C (stereo not given)
2 | 4.35 | 10 µM | 4.28 | 11 µM | CC(C)NCC(O)COC(=O)Cc1cccs1 (stereo not given)
3 | 3.94 | 28.8 µM | 4.1 | 11.5 µM | CC(C)C(=O)OCC(O)CNC(C)(C)C (stereo not given)
4 | 3.79 | 26.3 µM | 3.74 | 28.2 µM | CCC(=O)OCC(O)CNC(C)(C)C (stereo not given)
5 | 4.62 | 2.29 µM | 4.2 | 12.3 µM | CC(C)NCC(O)COC(=O)C1CCCCC1 (stereo not given)
6 | 5.54 | 0.468 µM | 5.11 | 1.58 µM | CC(C)NCC(O)COC(=O)c1cccs1 (stereo not given)
7 | 6.82 | 0.0191 µM | 5.42 | 0.457 µM | CC(C)(C)NCC(O)COC(=O)c1cccs1 (stereo not given)
8 | 4.71 | 2.51 µM | 4.22 | 7.94 µM | CC(C)(C)NCC(O)COC(=O)C1CCCCC1 (stereo not given)
9 |  |  |  | 0.126 µM | CC(C)NCC(O)COC(=O)c1ccc2c(c1)OCO2 (stereo not given)

Row | SMILES | pA10 [1] | Kb [2] | pA10 [3] | Kb [4]
10 | COc1ccc(OC)c(C(O)C(C)NC(C)(C)C)c1 (stereo not given) | 5.96 |  | 3.98 | 
